Key:
Homo sapiens = species on record: Homo sapiens; test: Selectivity index, ratio of IC50 for human recombinant MAO-B to IC50 for human recombinant MAO-A
Summary of the method: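 Selectivity index for MAO A = IC50(MAO B)/IC50(MAO A), with both human isoforms assayed against kynuramine substrate.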

Rattus norvegicus [1] = test: In vivo inhibition of MAO-A in Sprague-Dawley rat assessed as 5-hydroxyindoleacetic acid in brain striatum at 100 umol/kg, sc after 1 hr by HPLC/EC analysis relative to control; assay type: functional; parameters: scale not given: the % may be the effect or the level left
Summary of the method: (§1)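 Freely moving rats dosed subcutaneously and sacrificed 1 h later. Striatal DOPAC, 3-MT and 5-HIAA were measured post mortem and expressed as % of saline control (n = 4). Significance was by Student's t-test, P < 0.05.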

Rattus norvegicus [2] = test: In vivo inhibition of MAO-A in Sprague-Dawley rat assessed as 3-methoxytyramine level in brain striatum at 100 umol/kg, sc after 1 hr by HPLC/EC analysis relative to control; assay type: functional; parameters: scale not given: the % may be the effect or the level left; summary of the method: as §1
[3] = target: T1, Amine oxidase [flavin-containing] A (Homo sapiens, UniProt P21397); test: Inhibition of human recombinant MAO-A assessed as kynuramine oxidation to 4-hydroxyquinoline after 40 mins by LC-MS/MS analysis
T1 sequence (P21397 whole entry): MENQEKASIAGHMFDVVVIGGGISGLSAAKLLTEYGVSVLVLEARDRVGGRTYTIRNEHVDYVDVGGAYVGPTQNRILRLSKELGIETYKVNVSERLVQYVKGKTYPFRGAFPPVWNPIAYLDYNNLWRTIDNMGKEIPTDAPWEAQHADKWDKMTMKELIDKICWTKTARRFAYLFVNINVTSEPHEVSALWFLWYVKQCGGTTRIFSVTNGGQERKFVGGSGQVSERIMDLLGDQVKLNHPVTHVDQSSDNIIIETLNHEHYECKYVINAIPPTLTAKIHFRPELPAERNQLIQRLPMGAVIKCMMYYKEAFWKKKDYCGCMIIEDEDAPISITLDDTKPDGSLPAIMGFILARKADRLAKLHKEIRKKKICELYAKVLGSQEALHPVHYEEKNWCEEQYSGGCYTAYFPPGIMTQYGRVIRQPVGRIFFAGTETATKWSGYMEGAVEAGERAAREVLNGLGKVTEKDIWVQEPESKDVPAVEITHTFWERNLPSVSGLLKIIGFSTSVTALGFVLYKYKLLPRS
Summary of the method: (§2)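 Human MAO A and MAO B inhibition using kynuramine as a mixed substrate for both isoforms. IC50 is given as the mean ± SE of duplicate determinations.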

[4] = Metabolic stability in rat liver microsomes assessed as compound remaining at 5 uM after 60 mins by LC-MS/MS analysis; assay type: ADME; settings: read-out: Stability
Summary of the method: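 Incubation with rat liver microsomes, read as % of compound remaining after 60 min.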

Rattus norvegicus [5] = test: In vivo inhibition of MAO-A in Sprague-Dawley rat assessed as 3,4-dihydroxyphenylacetic acid level in brain striatum at 100 umol/kg, sc after 1 hr by HPLC/EC analysis relative to control; assay type: functional; parameters: scale not given: the % may be the effect or the level left; summary of the method: as §1
[6] = target: T2, Amine oxidase [flavin-containing] B (Homo sapiens, UniProt P27338); test: Inhibition of human recombinant MAO-B assessed as kynuramine oxidation to 4-hydroxyquinoline after 40 mins by LC-MS/MS analysis; summary of the method: as §2
T2 sequence (P27338 whole entry): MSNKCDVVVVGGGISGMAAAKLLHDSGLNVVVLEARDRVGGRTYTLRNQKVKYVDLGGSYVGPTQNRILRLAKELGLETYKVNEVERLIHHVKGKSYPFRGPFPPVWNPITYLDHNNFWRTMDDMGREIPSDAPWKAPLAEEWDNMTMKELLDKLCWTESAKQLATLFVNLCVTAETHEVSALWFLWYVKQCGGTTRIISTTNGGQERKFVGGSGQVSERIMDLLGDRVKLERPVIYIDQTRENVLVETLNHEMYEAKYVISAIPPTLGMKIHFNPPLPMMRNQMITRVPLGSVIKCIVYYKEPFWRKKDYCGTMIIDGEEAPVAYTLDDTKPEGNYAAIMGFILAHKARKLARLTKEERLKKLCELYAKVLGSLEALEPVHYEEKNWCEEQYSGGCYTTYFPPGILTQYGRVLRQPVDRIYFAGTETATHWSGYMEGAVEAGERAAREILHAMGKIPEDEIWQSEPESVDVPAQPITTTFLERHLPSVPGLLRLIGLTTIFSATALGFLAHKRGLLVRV

[7] = Aqueous solubility of the compound in saline solution; assay type: physicochemical
Rattus norvegicus [8] = test: In vivo inhibition of MAO-A in Sprague-Dawley rat assessed as 3,4-dihydroxyphenylacetic acid level in brain striatum at 80 umol/kg, sc after 1 hr by HPLC/EC analysis relative to control; assay type: functional; parameters: scale not given: the % may be the effect or the level left; summary of the method: as §1
Rattus norvegicus [9] = test: In vivo inhibition of MAO-A in Sprague-Dawley rat assessed as 3-methoxytyramine level in brain striatum at 80 umol/kg, sc after 1 hr by HPLC/EC analysis relative to control; assay type: functional; parameters: scale not given: the % may be the effect or the level left; summary of the method: as §1
Rattus norvegicus [10] = test: In vivo inhibition of MAO-A in Sprague-Dawley rat assessed as 5-hydroxyindoleacetic acid in brain striatum at 80 umol/kg, sc after 1 hr by HPLC/EC analysis relative to control; assay type: functional; parameters: scale not given: the % may be the effect or the level left; summary of the method: as §1
D(2) dopamine receptor = D(2) dopamine receptor (Homo sapiens, UniProt P14416); test: Antagonist activity at dopamine D2 receptor (unknown origin) expressed in HEK cells co-expressing Gqi5 assessed as inhibition of dopamine-induced effect by FLIPR assay; assay type: cell-based, HEK293
Rattus norvegicus [11] = test: In vivo inhibition of MAO-A in Sprague-Dawley rat assessed as 5-hydroxyindoleacetic acid in brain striatum at 53 umol/kg, sc after 1 hr by HPLC/EC analysis relative to control; assay type: functional; parameters: scale not given: the % may be the effect or the level left
Summary of the method: (§3)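 Freely moving rats were given a subcutaneous dose and sacrificed 1 h later. Striatal DOPAC, 3-MT and 5-HIAA were measured post mortem and expressed as % of saline control (n = 4). Significance was tested by Student's t-test (P < 0.05).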

Rattus norvegicus [12] = test: In vivo inhibition of MAO-A in Sprague-Dawley rat assessed as 3,4-dihydroxyphenylacetic acid level in brain striatum at 53 umol/kg, sc after 1 hr by HPLC/EC analysis relative to control; assay type: functional; parameters: scale not given: the % may be the effect or the level left; summary of the method: as §3
Rattus norvegicus [13] = test: In vivo inhibition of MAO-A in Sprague-Dawley rat assessed as 3-methoxytyramine level in brain striatum at 53 umol/kg, sc after 1 hr by HPLC/EC analysis relative to control; assay type: functional; parameters: scale not given: the % may be the effect or the level left; summary of the method: as §3
[14] = target: Sodium-dependent dopamine transporter (Homo sapiens) (UniProt Q01959); test: Displacement of [3H]BTCP from human dopamine transporter at 1 uM relative to control
Summary of the method: (§4)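 Competition binding run by a contract lab, read as % inhibition of control specific binding at a single test concentration. Radioligand per target: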

[15] = target: Sodium-dependent serotonin transporter (Homo sapiens) (UniProt P31645); test: Displacement of [3H]-imipramine from human serotonin transporter at 1 uM relative to control; summary of the method: as §4
[16] = target: Adrenergic receptor alpha-1 (Rattus norvegicus) (UniProt P15823+P23944+P43140); test: Displacement of [3H]-prazosin from rat alpha-1 adrenergic receptor at 1 uM relative to control; summary of the method: as §4
[17] = target: T3, 5-hydroxytryptamine receptor 1A (Homo sapiens) (UniProt P08908); test: Displacement of [3H]8-OH-DPAT from human 5-HT1A receptor at 1 uM relative to control; summary of the method: as §4
T3 sequence (whole entry): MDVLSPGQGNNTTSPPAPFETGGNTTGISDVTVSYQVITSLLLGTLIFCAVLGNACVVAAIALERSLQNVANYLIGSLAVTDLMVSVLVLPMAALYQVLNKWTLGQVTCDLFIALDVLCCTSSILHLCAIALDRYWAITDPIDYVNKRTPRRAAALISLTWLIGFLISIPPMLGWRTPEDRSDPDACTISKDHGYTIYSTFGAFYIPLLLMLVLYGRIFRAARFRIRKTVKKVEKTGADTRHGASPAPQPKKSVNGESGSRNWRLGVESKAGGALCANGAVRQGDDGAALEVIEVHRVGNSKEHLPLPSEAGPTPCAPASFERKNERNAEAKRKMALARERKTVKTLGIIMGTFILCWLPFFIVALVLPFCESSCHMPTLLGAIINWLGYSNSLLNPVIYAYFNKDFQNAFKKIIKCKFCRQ

[18] = target: 5-hydroxytryptamine receptor 2A (Homo sapiens) (UniProt P28223); test: Displacement of [3H]-ketanserin from human 5-HT2A receptor at 1 uM relative to control; summary of the method: as §4
[19] = target: Adrenergic receptor alpha-2 (Rattus norvegicus) (UniProt P22086+P19328+P22909); test: Displacement of [3H]-RX-821002 from rat alpha-2 adrenergic receptor at 1 uM relative to control; summary of the method: as §4
[20] = target: Sodium-dependent noradrenaline transporter (Homo sapiens) (UniProt P23975); test: Displacement of [3H]-nisoxetin from human norepinephrine transporter at 1 uM relative to control; summary of the method: as §4
[21] = target: Histamine H1 receptor (Homo sapiens) (UniProt P35367); test: Displacement of histamine from human histamine H1 receptor at 1 uM relative to control; summary of the method: as §4
Sequence of Histamine H1 receptor (Homo sapiens) (P35367 whole entry): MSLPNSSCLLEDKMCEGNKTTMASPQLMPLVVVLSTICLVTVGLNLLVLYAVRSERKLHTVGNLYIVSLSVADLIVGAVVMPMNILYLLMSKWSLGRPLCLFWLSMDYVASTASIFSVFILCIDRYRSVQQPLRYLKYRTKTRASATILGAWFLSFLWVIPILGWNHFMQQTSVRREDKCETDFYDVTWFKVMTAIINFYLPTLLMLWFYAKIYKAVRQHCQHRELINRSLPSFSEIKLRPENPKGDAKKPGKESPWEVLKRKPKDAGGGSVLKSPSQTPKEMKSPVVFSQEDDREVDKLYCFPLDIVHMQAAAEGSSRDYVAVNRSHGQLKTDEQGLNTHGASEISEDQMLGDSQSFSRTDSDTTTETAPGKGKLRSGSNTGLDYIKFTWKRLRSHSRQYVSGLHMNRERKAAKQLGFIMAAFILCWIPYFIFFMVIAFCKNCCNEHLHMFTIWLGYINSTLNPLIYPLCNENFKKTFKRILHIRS

Sequence of D(2) dopamine receptor (P14416 whole entry): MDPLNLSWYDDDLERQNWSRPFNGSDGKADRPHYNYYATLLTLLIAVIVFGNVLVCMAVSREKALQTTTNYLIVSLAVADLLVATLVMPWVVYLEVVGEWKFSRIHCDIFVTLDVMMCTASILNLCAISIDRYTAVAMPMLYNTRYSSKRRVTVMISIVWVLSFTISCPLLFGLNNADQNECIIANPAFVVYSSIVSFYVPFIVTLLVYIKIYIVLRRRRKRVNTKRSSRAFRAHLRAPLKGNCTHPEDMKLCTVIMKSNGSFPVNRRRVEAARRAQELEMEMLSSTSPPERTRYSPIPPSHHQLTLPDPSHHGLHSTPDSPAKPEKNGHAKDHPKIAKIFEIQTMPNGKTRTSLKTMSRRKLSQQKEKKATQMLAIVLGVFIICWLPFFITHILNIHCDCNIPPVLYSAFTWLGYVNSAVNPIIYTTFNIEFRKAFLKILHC
Sequence of Sodium-dependent serotonin transporter (Homo sapiens) (P31645 whole entry, looked up): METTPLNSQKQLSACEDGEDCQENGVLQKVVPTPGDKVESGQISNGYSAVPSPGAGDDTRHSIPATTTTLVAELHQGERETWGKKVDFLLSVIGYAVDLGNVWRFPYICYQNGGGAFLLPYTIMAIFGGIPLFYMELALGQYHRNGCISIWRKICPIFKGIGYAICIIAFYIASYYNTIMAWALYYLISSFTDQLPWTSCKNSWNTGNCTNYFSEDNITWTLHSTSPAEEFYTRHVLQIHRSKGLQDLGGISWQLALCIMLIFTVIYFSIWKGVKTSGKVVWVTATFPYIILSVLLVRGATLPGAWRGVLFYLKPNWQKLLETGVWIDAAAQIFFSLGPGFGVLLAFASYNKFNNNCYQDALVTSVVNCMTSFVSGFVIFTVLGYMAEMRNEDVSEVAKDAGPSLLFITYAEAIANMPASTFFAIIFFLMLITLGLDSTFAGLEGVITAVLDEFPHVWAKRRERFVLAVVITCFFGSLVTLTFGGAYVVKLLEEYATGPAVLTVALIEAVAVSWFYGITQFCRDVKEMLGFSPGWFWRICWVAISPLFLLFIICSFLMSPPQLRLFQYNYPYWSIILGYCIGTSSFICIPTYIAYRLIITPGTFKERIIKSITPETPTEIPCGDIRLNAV
Sequence of Sodium-dependent dopamine transporter (Homo sapiens) (Q01959 whole entry): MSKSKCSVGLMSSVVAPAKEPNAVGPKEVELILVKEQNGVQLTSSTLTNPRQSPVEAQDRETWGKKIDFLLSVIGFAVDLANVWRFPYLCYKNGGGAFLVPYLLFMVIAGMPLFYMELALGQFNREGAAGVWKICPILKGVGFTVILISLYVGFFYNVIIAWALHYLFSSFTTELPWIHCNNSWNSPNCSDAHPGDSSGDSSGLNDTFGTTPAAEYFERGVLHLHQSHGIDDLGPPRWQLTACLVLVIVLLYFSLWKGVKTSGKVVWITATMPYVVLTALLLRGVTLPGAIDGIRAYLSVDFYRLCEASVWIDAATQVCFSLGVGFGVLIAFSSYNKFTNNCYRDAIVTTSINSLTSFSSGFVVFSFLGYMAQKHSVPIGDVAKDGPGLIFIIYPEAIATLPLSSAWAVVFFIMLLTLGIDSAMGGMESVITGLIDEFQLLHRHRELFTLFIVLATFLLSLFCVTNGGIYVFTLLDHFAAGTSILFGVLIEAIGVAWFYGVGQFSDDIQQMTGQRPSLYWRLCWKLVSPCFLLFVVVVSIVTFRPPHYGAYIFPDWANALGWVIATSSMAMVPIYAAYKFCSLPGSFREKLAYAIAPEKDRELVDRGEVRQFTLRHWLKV
Sequence of Sodium-dependent noradrenaline transporter (Homo sapiens) (P23975 whole entry): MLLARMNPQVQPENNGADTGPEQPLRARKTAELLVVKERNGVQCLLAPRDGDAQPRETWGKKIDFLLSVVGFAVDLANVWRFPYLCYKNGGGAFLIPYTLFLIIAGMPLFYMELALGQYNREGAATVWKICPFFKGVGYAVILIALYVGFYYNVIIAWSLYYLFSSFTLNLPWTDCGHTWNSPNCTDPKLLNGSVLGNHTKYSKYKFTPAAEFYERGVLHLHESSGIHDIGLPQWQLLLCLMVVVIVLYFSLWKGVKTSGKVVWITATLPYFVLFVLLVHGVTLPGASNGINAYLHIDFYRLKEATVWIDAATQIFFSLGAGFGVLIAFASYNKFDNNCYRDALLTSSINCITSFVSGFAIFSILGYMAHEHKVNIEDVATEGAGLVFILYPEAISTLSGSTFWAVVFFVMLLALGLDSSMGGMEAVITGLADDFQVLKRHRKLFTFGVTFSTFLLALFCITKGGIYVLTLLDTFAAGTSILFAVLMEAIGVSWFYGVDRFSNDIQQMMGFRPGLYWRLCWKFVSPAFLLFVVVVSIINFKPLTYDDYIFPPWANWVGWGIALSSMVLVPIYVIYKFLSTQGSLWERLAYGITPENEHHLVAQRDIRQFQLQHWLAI
Sequence of 5-hydroxytryptamine receptor 2A (Homo sapiens) (P28223 whole entry): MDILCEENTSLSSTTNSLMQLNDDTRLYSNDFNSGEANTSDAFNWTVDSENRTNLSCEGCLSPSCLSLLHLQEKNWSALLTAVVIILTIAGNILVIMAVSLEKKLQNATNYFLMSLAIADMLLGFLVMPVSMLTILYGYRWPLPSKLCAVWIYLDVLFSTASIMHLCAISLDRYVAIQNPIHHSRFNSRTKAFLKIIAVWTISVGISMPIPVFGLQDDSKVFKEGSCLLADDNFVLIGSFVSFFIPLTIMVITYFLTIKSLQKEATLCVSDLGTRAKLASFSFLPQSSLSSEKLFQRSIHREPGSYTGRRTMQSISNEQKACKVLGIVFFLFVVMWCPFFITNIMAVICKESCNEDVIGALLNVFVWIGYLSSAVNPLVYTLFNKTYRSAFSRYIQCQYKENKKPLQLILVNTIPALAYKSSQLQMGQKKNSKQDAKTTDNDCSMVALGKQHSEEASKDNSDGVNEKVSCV

O=c1oc2ccccc2cc1CN1CCCC1 [listing 1 of 2 here]
Ratio IC50 (Homo sapiens): > 15.8

O=c1oc2ccccc2cc1CN1CCCC1 [listing 2 of 2 here]
Activity (Rattus norvegicus [1]): 106%
Activity (Rattus norvegicus [2]): 164%
IC50 [3]: 6.32 µM
remaining at 1 h, 5 µM [4]: < 5%
Activity (Rattus norvegicus [5]): 58%
IC50 [6]: > 100 µM

CCCNCc1cc2ccccc2oc1=O
Ratio IC50 (Homo sapiens): 3.6

Br.O=c1oc2ccc(O)cc2cc1CN1CCCC1
solubility [7]: > 5000 µg/mL

O=c1oc2ccc(O)cc2cc1CN1CCCC1 [listing 1 of 2 here]
Activity (Rattus norvegicus [8]): 47%
IC50 [3]: 1.46 µM
Activity (Rattus norvegicus [9]): 126%
Activity (Rattus norvegicus [10]): 86%
IC50 [6]: > 100 µM

CCCCOc1ccc2oc(=O)c(CNCC)cc2c1
IC50 [3]: 1.95 µM
Ratio IC50 (Homo sapiens): 3.7
IC50 [6]: 7.34 µM

O=c1oc2ccc(O)cc2cc1CN1CCCC1 [listing 2 of 2 here]
Ratio IC50 (Homo sapiens): > 68

O=c1oc2ccc(C(F)(F)F)cc2cc1CN1CCCC1 [listing 1 of 2 here]
Activity (Rattus norvegicus [1]): 104%
Activity (Rattus norvegicus [2]): 88%
IC50 [3]: 8.46 µM
IC50 (D(2) dopamine receptor): > 30 µM
Activity (Rattus norvegicus [5]): 77%
IC50 [6]: > 100 µM

COc1ccc2oc(=O)c(CN3CCCC3)cc2c1
Activity (Rattus norvegicus [1]): 90%
Activity (Rattus norvegicus [2]): 129%
IC50 [3]: 4.48 µM
IC50 (D(2) dopamine receptor): > 30 µM
Activity (Rattus norvegicus [5]): 65%
IC50 [6]: > 100 µM

C#CCN(C)[C@H](C)Cc1ccccc1 [SELEGILINE]
Activity (Rattus norvegicus [11]): 96%
Activity (Rattus norvegicus [12]): 36%
Activity (Rattus norvegicus [13]): 146%

N[C@@H]1C[C@H]1c1ccccc1.N[C@H]1C[C@@H]1c1ccccc1
Ratio IC50 (Homo sapiens): 1

O=c1oc2ccc(C(F)(F)F)cc2cc1CN1CCCC1 [listing 2 of 2 here]
inhibition [14]: 8%
inhibition [15]: -4%
inhibition [16]: 4%
inhibition [17]: 8%
inhibition [18]: 20%
Ratio IC50 (Homo sapiens): > 11.8
inhibition [19]: 20%
inhibition [20]: 1%
inhibition [21]: 4%

Cl.Nc1ccc2oc(=O)c(CN3CCCC3)cc2c1
solubility [7]: > 5000 µg/mL
